# Assay results from ChEMBL document CHEMBL3098117, “Identification and optimization of an aminoalcohol-carbazole series with antimalarial properties” (ACS Med Chem Lett, 2013).
# Activity calls are given as the source filed them. The calls are words filed in the database; no cut-off is given here.
# Legend:
# [1] = Cmax in NMRI mouse at 1 mg/kg, iv and 5 mg/kg, po by LC-MS/MS analysis; assay type: ADME, organism-based; details: in vivo
# Plasmodium berghei [2] = experiment: Antimalarial activity against Plasmodium berghei ANKA expressing GFP infected in NMRI mouse assessed as reduction in parasitemia at 100 mg/kg/day, po qd for 4 days measured at 24 hrs after last dose relative to control; assay type: functional; parameters: scale not given: the % may be the effect or the level left
# Method in brief: (§1)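 P. berghei-infected mice dosed orally once daily on days 0–3, first dose 4 h postinfection, at 3, 10, 30 and 100 mg/kg/day. Red blood cell parasitemia and plasma exposure measured on day 4, 24 h after last dose; ED50 derived from dose-response; survival then monitored for 26 further days as mean survival days.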
# [3] = Terminal half life in NMRI mouse at 5 mg/kg, po by LC-MS/MS analysis; assay type: ADME, organism-based; parameters: dose 5 mg/kg, route oral; details: in vivo, read-out: beta t1/2 (converted)
# [4] = Volume of distribution at steady state in NMRI mouse at 1 mg/kg, iv by LC-MS/MS analysis; assay type: ADME, organism-based; parameters: dose 1 mg/kg, route intravenous; details: in vivo, read-out: Vdss
# Plasmodium falciparum [5] = experiment: Antimalarial activity against drug-sensitive Plasmodium falciparum NF54; assay type: functional, organism-based
# Cytochrome P450 2B6 = target: T1, Cytochrome P450 2B6 (Homo sapiens, UniProt P20813); experiment: Inhibition of human recombinant CYP2B6 expressed in baculovirus-infected insect cells preincubated for 15 mins followed by substrate addition measured after 30 mins by luminescence assay; assay type: ADME; details: recombinant enzyme, 0.5 h
# T1 sequence (P20813 whole entry): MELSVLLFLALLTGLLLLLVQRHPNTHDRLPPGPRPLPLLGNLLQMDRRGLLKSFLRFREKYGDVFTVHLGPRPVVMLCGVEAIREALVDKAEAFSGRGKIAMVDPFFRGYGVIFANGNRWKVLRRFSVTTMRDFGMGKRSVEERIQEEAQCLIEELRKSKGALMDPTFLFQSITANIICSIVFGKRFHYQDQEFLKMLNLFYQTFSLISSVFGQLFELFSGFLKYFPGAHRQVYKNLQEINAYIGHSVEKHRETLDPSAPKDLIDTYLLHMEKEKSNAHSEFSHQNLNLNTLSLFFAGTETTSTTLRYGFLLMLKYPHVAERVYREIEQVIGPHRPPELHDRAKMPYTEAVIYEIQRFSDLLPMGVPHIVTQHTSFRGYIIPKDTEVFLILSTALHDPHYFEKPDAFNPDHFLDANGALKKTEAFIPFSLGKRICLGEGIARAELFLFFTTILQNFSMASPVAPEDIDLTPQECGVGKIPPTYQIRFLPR
# [6] = AUC in NMRI mouse at 1 mg/kg, iv and 5 mg/kg, po by LC-MS/MS analysis; assay type: ADME, organism-based; details: plasma
# [7] = target: Potassium voltage-gated channel subfamily A member 5 (Homo sapiens) (UniProt P22460); experiment: Inhibition of human Kv1.5 channel
# Salmonella typhimurium = experiment: Mutagenic activity in Salmonella typhimurium by Ames test; assay type: toxicity, organism-based; details: salmonella enterica subsp. enterica serovar typhimurium
# Cytochrome P450 2C8 = target: T2, Cytochrome P450 2C8 (Homo sapiens, UniProt P10632); experiment: Inhibition of human recombinant CYP2C8 expressed in baculovirus-infected insect cells preincubated for 15 mins followed by substrate addition measured after 30 mins by luminescence assay; assay type: ADME; details: recombinant enzyme, 0.5 h
# T2 sequence (P10632 whole entry): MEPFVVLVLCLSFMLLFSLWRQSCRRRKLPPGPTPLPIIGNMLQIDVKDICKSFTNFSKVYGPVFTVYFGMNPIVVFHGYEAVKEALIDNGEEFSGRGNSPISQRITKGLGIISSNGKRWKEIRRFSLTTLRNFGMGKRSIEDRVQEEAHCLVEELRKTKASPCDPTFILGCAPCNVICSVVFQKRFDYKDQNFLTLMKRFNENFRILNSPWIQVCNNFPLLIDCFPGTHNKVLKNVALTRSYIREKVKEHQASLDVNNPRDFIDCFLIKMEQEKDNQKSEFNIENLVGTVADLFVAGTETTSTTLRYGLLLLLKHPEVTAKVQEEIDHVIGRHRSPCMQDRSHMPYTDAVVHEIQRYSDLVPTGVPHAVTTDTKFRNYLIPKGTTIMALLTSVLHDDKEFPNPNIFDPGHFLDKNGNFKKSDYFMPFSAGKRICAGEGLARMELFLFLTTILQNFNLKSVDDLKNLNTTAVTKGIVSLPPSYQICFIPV
# Plasmodium falciparum [8] = experiment: Antimalarial activity against mefloquine-resistant Plasmodium falciparum TM91C235; assay type: functional, organism-based
# Plasmodium falciparum [9] = experiment: Antimalarial activity against Plasmodium falciparum K1 infected in human RBC after 72 hrs by hypoxanthine incorporation assay in presence of serum albumin; assay type: functional, organism-based; details: K1, 72 h
# Method in brief: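 Mixture of drug, human red blood cells and P. falciparum incubated 3 days (72 h) with serum albumin present; growth read as hypoxanthine incorporation.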
# Plasmodium falciparum [10] = experiment: Antimalarial activity against chloroquine and pyrimethamine-resistant Plasmodium falciparum K1; assay type: functional, organism-based
# Method in brief: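 P. falciparum cultured with test drug in human red blood cells for 3 days. Growth read out as hypoxanthine incorporation.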
# Cytochrome P450 2D6 = Cytochrome P450 2D6 (Homo sapiens, UniProt P10635); experiment: Inhibition of human recombinant CYP2D6 expressed in baculovirus-infected insect cells preincubated for 15 mins followed by substrate addition measured after 30 mins by luminescence assay; assay type: ADME; details: recombinant enzyme, 0.5 h
# [11] = target: T3, A-type voltage-gated potassium channel KCND3 (Homo sapiens, UniProt Q9UK17); experiment: Inhibition of Kv4.3 channel (unknown origin)
# T3 sequence (Q9UK17 whole entry): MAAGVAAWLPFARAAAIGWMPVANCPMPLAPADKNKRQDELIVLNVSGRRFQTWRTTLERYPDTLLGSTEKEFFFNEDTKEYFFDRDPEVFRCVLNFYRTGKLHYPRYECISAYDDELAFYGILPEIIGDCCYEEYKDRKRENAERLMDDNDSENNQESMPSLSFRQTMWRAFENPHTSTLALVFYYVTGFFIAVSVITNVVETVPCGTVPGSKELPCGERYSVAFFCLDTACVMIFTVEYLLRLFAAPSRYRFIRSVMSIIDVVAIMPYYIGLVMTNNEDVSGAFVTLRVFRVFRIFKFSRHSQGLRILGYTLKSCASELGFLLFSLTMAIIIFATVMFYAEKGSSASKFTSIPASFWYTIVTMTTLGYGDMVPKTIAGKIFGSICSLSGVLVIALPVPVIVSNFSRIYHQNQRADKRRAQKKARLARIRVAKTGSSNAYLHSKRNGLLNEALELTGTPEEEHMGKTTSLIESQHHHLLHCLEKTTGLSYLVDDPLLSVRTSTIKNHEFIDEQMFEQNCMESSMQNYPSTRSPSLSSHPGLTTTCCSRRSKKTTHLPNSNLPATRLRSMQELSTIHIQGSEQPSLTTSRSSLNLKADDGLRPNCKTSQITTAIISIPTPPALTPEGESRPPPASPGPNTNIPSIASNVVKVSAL
# Plasmodium berghei [12] = experiment: Antimalarial activity against Plasmodium berghei ANKA expressing GFP infected in NMRI mouse assessed as increase in mouse survival at 30 mg/kg/day, po qd for 4 days measured at 24 hrs after last dose; assay type: functional, organism-based; method in brief: as §1
# Plasmodium berghei [13] = experiment: Antimalarial activity against Plasmodium berghei ANKA expressing GFP infected in NMRI mouse assessed as reduction in parasitemia at 10 mg/kg/day, po qd for 4 days measured at 24 hrs after last dose relative to control; assay type: functional; parameters: scale not given: the % may be the effect or the level left; method in brief: as §1
# hERG (KCNH2) = hERG (KCNH2) (Homo sapiens, UniProt Q12809); experiment: Inhibition of human ERG expressed in CHO cells at 10 uM relative to control; assay type: cell-based; details: CHO cells expressing human ERG
# Sequence of hERG (KCNH2) (Q12809 whole entry): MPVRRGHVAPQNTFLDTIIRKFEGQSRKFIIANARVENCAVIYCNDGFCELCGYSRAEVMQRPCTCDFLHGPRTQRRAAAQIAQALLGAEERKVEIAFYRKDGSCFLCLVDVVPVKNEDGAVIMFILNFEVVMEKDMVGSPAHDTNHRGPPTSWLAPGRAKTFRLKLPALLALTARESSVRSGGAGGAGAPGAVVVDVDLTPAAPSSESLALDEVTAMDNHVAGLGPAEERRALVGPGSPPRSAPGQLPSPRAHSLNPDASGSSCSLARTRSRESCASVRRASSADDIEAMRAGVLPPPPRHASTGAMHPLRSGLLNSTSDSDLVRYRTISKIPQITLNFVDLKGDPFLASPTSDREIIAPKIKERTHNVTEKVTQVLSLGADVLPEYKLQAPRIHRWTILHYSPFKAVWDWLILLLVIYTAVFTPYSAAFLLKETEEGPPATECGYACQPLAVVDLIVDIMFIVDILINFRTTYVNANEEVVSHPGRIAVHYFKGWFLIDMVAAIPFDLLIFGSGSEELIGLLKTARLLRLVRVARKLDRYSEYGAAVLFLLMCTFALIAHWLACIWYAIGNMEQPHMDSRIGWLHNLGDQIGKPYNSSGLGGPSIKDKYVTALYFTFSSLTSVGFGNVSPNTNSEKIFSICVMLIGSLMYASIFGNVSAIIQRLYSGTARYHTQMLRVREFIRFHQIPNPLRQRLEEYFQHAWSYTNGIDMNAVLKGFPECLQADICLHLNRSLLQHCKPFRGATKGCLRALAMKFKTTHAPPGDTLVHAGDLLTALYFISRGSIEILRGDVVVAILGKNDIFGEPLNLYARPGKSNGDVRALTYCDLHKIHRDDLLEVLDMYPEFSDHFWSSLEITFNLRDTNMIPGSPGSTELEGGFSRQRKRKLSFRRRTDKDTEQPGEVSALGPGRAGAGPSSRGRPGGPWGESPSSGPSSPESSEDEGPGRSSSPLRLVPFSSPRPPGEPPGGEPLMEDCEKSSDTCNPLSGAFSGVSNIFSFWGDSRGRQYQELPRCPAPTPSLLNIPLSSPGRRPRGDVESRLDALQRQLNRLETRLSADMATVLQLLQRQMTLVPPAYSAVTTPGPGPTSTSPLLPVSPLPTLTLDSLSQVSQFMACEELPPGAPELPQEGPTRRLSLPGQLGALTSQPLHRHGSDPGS
# Sequence of Potassium voltage-gated channel subfamily A member 5 (Homo sapiens) (P22460 whole entry): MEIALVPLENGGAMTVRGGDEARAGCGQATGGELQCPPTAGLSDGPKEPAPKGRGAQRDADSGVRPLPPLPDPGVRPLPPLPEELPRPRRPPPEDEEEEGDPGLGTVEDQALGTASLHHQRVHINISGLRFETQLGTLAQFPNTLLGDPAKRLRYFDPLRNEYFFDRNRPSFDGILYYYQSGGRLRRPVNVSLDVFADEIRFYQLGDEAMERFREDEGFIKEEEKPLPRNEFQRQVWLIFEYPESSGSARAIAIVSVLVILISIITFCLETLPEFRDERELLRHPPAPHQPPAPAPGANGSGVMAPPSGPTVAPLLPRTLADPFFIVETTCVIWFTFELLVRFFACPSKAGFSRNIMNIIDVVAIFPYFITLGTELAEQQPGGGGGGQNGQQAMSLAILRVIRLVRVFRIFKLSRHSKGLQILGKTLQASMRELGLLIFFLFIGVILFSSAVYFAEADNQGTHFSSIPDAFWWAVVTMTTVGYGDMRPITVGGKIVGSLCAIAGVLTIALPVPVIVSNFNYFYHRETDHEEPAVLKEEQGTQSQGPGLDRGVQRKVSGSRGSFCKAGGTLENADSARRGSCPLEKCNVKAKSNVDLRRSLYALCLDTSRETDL
# Sequence of Cytochrome P450 2D6 (P10635 whole entry): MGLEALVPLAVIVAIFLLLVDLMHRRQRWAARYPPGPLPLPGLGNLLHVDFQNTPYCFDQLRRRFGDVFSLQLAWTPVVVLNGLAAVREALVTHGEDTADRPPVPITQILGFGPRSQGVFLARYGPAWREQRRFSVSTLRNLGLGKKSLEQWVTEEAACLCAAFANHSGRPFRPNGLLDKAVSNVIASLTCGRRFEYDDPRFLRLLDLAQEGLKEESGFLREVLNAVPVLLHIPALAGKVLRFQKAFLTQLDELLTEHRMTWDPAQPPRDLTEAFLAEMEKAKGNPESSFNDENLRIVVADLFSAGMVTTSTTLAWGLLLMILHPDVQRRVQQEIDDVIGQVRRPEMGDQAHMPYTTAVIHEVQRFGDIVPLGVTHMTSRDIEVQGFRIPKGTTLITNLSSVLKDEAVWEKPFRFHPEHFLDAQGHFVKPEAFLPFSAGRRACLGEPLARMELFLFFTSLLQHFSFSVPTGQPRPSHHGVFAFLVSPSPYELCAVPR
smiles,measurement,setting,value
OC(CNC1CCCCC1)Cn1c2ccc(Br)cc2c2cc(Br)ccc21 (racemic),Cmax,[1],158 ng/mL
same,Activity,Plasmodium berghei [2],99.97%
same,half-life,[3],15 h
same,Vd,[4],13 L/kg
same,Activity,Plasmodium falciparum [5],Active
same,inhibition (INH),Cytochrome P450 2B6,Active
same,AUC,[6],3750 ng·h/mL
same,inhibition,[7],inactive
same,Activity,Salmonella typhimurium,Non-toxic
same,inhibition (INH),Cytochrome P450 2C8,Active
same,Activity,Plasmodium falciparum [8],Active
same,IC50,Plasmodium falciparum [9],9 nM
same,Activity,Plasmodium falciparum [10],Active
same,inhibition (INH),Cytochrome P450 2D6,Active
same,inhibition (INH),[11],Not Active
same,Activity,Plasmodium berghei [12],Active
same,Activity,Plasmodium berghei [13],38%
same,inhibition at 10 µM,hERG (KCNH2),99%
